According to ChEMBL document CHEMBL4330067, “Synthesis and mechanistic studies of diketo acids and their bioisosteres as potential antibacterial agents” (Eur J Med Chem, 2019):
pKi: −log10 of the molar value. Converted amounts (≈) assume the structure as drawn. The source made the active and inactive calls. The calls are words filed in the database; no cut-off is given here.

Tests used:
Escherichia coli [1] = test: Bactericidal activity against Escherichia coli at 1 to 2 times MIC after 24 hrs by spectrophotometric analysis; format: functional, organism-based
Procedure, shortened: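 Growth kinetics in 50 mL nutrient broth seeded at approx. 2×10⁶ cells/mL, compound at 2MIC, MIC and ½MIC, 37 °C at 160 rpm. Ciprofloxacin 10 µg/mL as positive control. 1 mL aliquots taken every 2 h from 0 to 22 h. Turbidity read at 600 nm and OD plotted against time.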

[2] = Inhibition of Mycobacterium tuberculosis methionine aminopeptidase 1C using Met-AMC as substrate by Dixon method
[3] = Inhibition of Streptococcus pneumoniae methionine aminopeptidase 1A using Met-AMC as substrate by Dixon method
Procedure, shortened: (§1)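 Purified MetAP at 4 µM in 50 mM HEPES with 150 mM KCl and CoCl2 at 3 molar equivalents of enzyme. pH 7.5 for SpMetAP1a and EfMetAP1a, pH 8.0 for HsMetAP1b. Substrate L-Met-AMC at 50, 100 and 150 µM. Compounds (10 mM DMSO stocks) tested over 1 to 120 µM for % inhibition; Ki by Dixon method.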

Escherichia coli [4] = test: Antibacterial activity against Escherichia coli ATCC 25922 after 24 hrs by broth dilution assay; format: functional; settings: ATCC 25922, 24 h
Procedure, shortened: (§2)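 Broth dilution per NCCLS in nutrient broth, serial dilutions 1000 to 7.8 µg/mL, DMSO below 4% final. Inoculum approx. 2.5×10⁶ cells/mL, 37 °C with shaking at 150 rpm for 24 h. MIC taken as the lowest concentration with no visible growth. Ciprofloxacin served as positive control.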

Escherichia coli [5] = test: Induction of cellular damage in Escherichia coli assessed as distorted cell membrane at MIC after 1 hr by TEM analysis; format: functional, organism-based
Streptococcus pneumoniae = test: Antibacterial activity against Streptococcus pneumoniae MTCC 655 after 24 hrs by broth dilution assay; format: functional; settings: MTCC 655, 24 h; procedure, shortened: as §2
Salmonella typhimurium = test: Antibacterial activity against Salmonella typhimurium MTCC 3224 after 24 hrs by broth dilution assay; format: functional, Salmonella enterica subsp. enterica serovar Typhimurium; settings: Salmonella enterica, MTCC 3224, 24 h; procedure, shortened: as §2
[6] = Inhibition of human methionine aminopeptidase 1B using Met-AMC as substrate by Dixon method; procedure, shortened: as §1
Homo sapiens = organism: Homo sapiens; test: Inhibition of human methionine aminopeptidase 1B at 100 uM using Met-AMC as substrate relative to control; procedure, shortened: as §1
Escherichia coli [7] = test: Antibacterial activity against Escherichia coli MRAE32 at 512 ug/mL after 24 hrs by broth dilution assay relative to control; format: functional
Procedure, shortened: (§3)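 Multidrug-resistant E. coli isolates in Luria broth, test range 8 to 1024 µg/mL (ciprofloxacin 0.49 to 63.3 µg/mL). Inoculum 10 µL of a 1000-fold diluted 0.1 OD600 culture, incubated overnight at 37 °C. OD read at 600 nm. % inhibition = (a−b)/a×100, with media and compound-colour blanks subtracted.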

Escherichia coli [8] = test: Synergistic antibacterial activity against Escherichia coli MRA11 after 18 hrs in presence of ciprofloxacin by checkerboard method; format: functional; settings: MRA11, 18 h
Procedure, shortened: (§4)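 Checkerboard combination with ciprofloxacin in Mueller-Hinton broth: compound 1024 to 16 µg/mL crossed with ciprofloxacin 128 to 2 µg/mL. Inoculum 5×10⁵ CFU/mL suspension, 18 h at 37 °C. Fractional inhibitory concentration index derived from the combination.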

[9] = tested on: Mycobacterium tuberculosis; test: Inhibition of Mycobacterium tuberculosis methionine aminopeptidase 1C at 100 uM using Met-AMC as substrate relative to control
Procedure, shortened: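 Purified MtMetAP1c (4 µM) in 50 mM Hepes pH 7.5 with 150 mM KCl and CoCl2 at three molar equivalents of enzyme. Substrate was L-Met-AMC at 50, 100 or 150 µM. Compounds came from 10 mM DMSO stocks. Percent inhibition was taken against the uninhibited control.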

Escherichia coli [10] = test: Synergistic antibacterial activity against Escherichia coli MRC17 after 18 hrs in presence of ciprofloxacin by checkerboard method; format: functional; settings: MRC17, 18 h; procedure, shortened: as §4
Enterococcus faecalis = test: Inhibition of Enterococcus faecalis methionine aminopeptidase 1A at 100 uM using Met-AMC as substrate relative to control; procedure, shortened: as §1
Escherichia coli [11] = test: Antibacterial activity against Escherichia coli MRA11 at 512 ug/mL after 24 hrs by broth dilution assay relative to control; format: functional; procedure, shortened: as §3
Escherichia coli [12] = test: Antibacterial activity against Escherichia coli MRC17 after overnight incubation; format: functional; procedure, shortened: as §3
Escherichia coli [13] = test: Antibacterial activity against Escherichia coli MRA11 after overnight incubation; format: functional; procedure, shortened: as §3
Escherichia coli [14] = test: Synergistic antibacterial activity against Escherichia coli MRAE33 after 18 hrs in presence of ciprofloxacin by checkerboard method; format: functional; settings: MRAE33, 18 h; procedure, shortened: as §4
Escherichia coli [15] = test: Synergistic antibacterial activity against Escherichia coli MRAE33 assessed as ciprofloxacin MIC at 16 to 1024 ug/mL after 18 hrs by checkerboard method; format: functional; settings: MRAE33, 18 h; procedure, shortened: as §4
Escherichia coli [16] = test: Antibacterial activity against Escherichia coli MRAE26 after overnight incubation; format: functional; procedure, shortened: as §3
Escherichia coli [17] = test: Synergistic antibacterial activity against Escherichia coli MRA11 assessed as fractional inhibitory concentration index after 18 hrs in presence of ciprofloxacin by checkerboard method; format: functional; procedure, shortened: as §4
CHO = test: Cytotoxicity against CHO cells at 50 ug/mL after 48 hrs by MTT assay; format: cell-based, Cricetulus griseus; settings: chinese hamster
Procedure, shortened: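 MTT assay: cells maintained in DMEM with 10% FBS and penicillin/streptomycin at 37 °C, 5% CO2. Seeded at approx. 2×10⁴ cells/well, 24 h before treatment, then exposed to 10 to 400 µg/mL for 48 h at 37 °C. MTT (5 mg/mL stock in PBS) added for 4 h, formazan dissolved in DMSO, A570 read. Triplicate wells; viability given relative to untreated cells.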

Escherichia coli [18] = test: Synergistic antibacterial activity against Escherichia coli MRC17 assessed as ciprofloxacin MIC at 16 to 1024 ug/mL after 18 hrs by checkerboard method; format: functional; settings: MRC17, 18 h; procedure, shortened: as §4
Pseudomonas aeruginosa [19] = test: Antibacterial activity against Pseudomonas aeruginosa MTCC 2453 after 24 hrs by broth dilution assay; format: functional; settings: MTCC 2453, 24 h; procedure, shortened: as §2
Escherichia coli [20] = test: Antibacterial activity against Escherichia coli MROB11 at 512 ug/mL after 24 hrs by broth dilution assay relative to control; format: functional; procedure, shortened: as §3
Escherichia coli [21] = test: Antibacterial activity against Escherichia coli MRC24 after overnight incubation; format: functional; procedure, shortened: as §3
Escherichia coli [22] = test: Antibacterial activity against Escherichia coli MRAE32 after overnight incubation; format: functional; procedure, shortened: as §3
Escherichia coli [23] = test: Antibacterial activity against Escherichia coli MRAE33 after overnight incubation; format: functional; procedure, shortened: as §3
Pseudomonas aeruginosa [24] = test: Anti-biofilm activity against Pseudomonas aeruginosa after 24 hrs by XTT assay; format: functional, organism-based
Procedure, shortened: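 Biofilm XTT reduction assay: serial dilutions 1000 to 7.8 µg/mL in tryptic soy broth, inoculum approx. 5×10⁵ CFU/mL, 37 °C for 24 h static. Non-adherent cells removed by PBS wash, XTT added, 90 min at 37 °C in dark, absorbance at 490 nm. IC50 (50% inhibition of biofilm formation) read from dose-response curves.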

Escherichia coli [25] = test: Antibacterial activity against Escherichia coli MRC17 at 512 ug/mL after 24 hrs by broth dilution assay relative to control; format: functional; procedure, shortened: as §3
Escherichia coli [26] = test: Synergistic antibacterial activity against Escherichia coli MRA11 assessed as ciprofloxacin MIC at 16 to 1024 ug/mL after 18 hrs by checkerboard method; format: functional; settings: MRA11, 18 h; procedure, shortened: as §4

## Cc1c(C(=O)/C=C(\O)C(=O)N[C@H](C)C(=O)O)oc2ccc(Br)cc12
Escherichia coli [1]
  Activity: Active
[2]
  pKi: 5.00
[3]
  pKi: 4.55
Escherichia coli [4]
  MIC: 62.5 µg/mL (≈ 158 µM)
Escherichia coli [5]
  Activity: Active
Streptococcus pneumoniae
  MIC: 62.5 µg/mL (≈ 158 µM)
Salmonella typhimurium
  MIC: 500 µg/mL (≈ 1260 µM)
[6]
  pKi: 4.66
Homo sapiens
  inhibition: 87.5%
Escherichia coli [7]
  Activity: 100%
Escherichia coli [8]
  MIC: 512 µg/mL
[9]
  inhibition: 87.7%
Escherichia coli [10]
  MIC: 512 µg/mL
Enterococcus faecalis
  inhibition: 92.7%
Escherichia coli [11]
  Activity: 100%
Escherichia coli [12]
  ICmax: 512 µg/mL
Escherichia coli [12]; Escherichia coli, MRC17
  MIC: 512 µg/mL (≈ 1290 µM)
Escherichia coli [13]
  ICmax: 512 µg/mL
Escherichia coli [13]; Escherichia coli, MRA11
  MIC: 512 µg/mL (≈ 1290 µM)
Escherichia coli [14]
  MIC: 16 µg/mL
Escherichia coli [15]
  MIC: 2 µg/mL
Escherichia coli [16]
  ICmax: 1024 µg/mL
Escherichia coli [17]
  fractional inhibitory concentration index (FICI): 1.125
CHO
  Activity: Non-Toxic
Escherichia coli [18]
  MIC: 64 µg/mL
Pseudomonas aeruginosa [19]
  MIC: 250 µg/mL (≈ 631 µM)
Escherichia coli [20]
  Activity: 100%
Escherichia coli [21]
  ICmax: 512 µg/mL
Escherichia coli [22]
  ICmax: 512 µg/mL
Escherichia coli [23]
  ICmax: 1024 µg/mL
Escherichia coli [23]; Escherichia coli, MRAE33
  MIC: 1020 µg/mL (≈ 2580 µM)
Pseudomonas aeruginosa [24]
  IC50: 1.69 µg/mL (≈ 4.27 µM)
Escherichia coli [25]
  Activity: 100%
Escherichia coli [26]
  MIC: 16 µg/mL
